Entries after “also recorded” stand apart in the source; their conditions may differ. Like-named read-outs stand apart in the source and are kept apart here. Blank lines part the entries; values can stand above or below the compound they belong to.
How the values were obtained:
[1] = molecular target: T1, D2 receptors on substantia nigra dopamine neurons (Mus musculus, UniProt P61168); format: cell-based; settings: CyHQ-sulpiride 5 μM, 1 s flash; quinpirole 300 nM or dopamine 1 μM
[2] = molecular target: T1, D2 receptors on substantia nigra dopamine neurons; format: cell-based
D2 receptor = settings: cited from earlier work
[3] = UV-vis spectra in KMOPS buffer pH 7.2; format: physicochemical; settings: for ε365 / ε405: 0.1 mM in KMOPS buffer; for ε365: 365 nm; for ε405: 405 nm; for λmax: 0.1 mM solution in KMOPS buffer
[4] = 1PE photolysis at 365 and 405 nm; format: physicochemical; settings: for Φu(365) quantum yield of photolysis / sensitivity (ε365Φu): 365 nm; for Φu(365) quantum yield of photolysis / Φu(405) quantum yield of photolysis: 0.1 mM in KMOPS buffer; for Φu(365) quantum yield of photolysis / sensitivity (ε365Φu) / Φu(405) quantum yield of photolysis / sensitivity (ε405Φu): pH 7.2; for sensitivity (ε365Φu) / sensitivity (ε405Φu): KMOPS buffer; for Φu(405) quantum yield of photolysis / sensitivity (ε405Φu): 405 nm; for yield of DA or sulpiride released (365 nm): photolysis at 365 nm; for yield of DA or sulpiride released (365 nm) / yield of DA or sulpiride released (405 nm): measured by HPLC, KMOPS pH 7.2; for yield of DA or sulpiride released (405 nm): photolysis at 405 nm
How it was run: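 Test compound at 0.1 mM in KMOPS buffer (100 mM KCl, 10 mM MOPS, adjusted to pH 7.2 with KOH), irradiated with one-photon light. Released dopamine quantified by HPLC to give chemical yield.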

2-photon excitation = format: physicochemical; settings: excitation at 740 nm, KMOPS buffer pH 7.2
How it was run: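 Two-photon uncaging of test compound in KMOPS buffer (100 mM KCl and 10 mM MOPS, brought to pH 7.2 with KOH), with excitation at 740 nm.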

[5] = Spontaneous hydrolysis in the dark, buffer, by HPLC; format: physicochemical; settings: 100-μM solution in KMOPS buffer pH 7.2, HPLC
rat D2 receptors = settings: cited from earlier work
human D2 receptors = settings: cited from earlier work
[6] = pH 7.2; cited from earlier work

T1 sequence (P61168 whole entry): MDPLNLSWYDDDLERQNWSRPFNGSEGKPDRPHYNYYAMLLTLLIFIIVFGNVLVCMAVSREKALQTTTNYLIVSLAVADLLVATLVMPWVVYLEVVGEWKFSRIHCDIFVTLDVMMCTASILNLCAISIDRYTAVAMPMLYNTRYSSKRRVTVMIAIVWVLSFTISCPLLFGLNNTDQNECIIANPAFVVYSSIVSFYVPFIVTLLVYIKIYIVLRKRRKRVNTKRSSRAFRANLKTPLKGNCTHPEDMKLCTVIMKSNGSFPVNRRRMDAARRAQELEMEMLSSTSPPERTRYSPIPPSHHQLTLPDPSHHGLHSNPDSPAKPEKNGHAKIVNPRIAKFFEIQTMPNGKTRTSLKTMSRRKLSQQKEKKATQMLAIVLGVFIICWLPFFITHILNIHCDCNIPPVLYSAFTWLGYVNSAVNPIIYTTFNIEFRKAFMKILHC

time constant of decay τ of D2 current after CyHQ-sulpiride photolysis [1]: 307 ms
rise time of current from 10 to 90% of the peak ([2]; iontophoretically applied dopamine (1 M, 10 ms 100 nA pulse)): 270 ms
rise time of current from 10 to 90% of the peak ([2]; synaptically released dopamine (IPSC, single stimulation)): 141 ms
Compound: NCCc1ccc(O)c(O)c1 [dopamine]
koff (D2 receptor): 1.69 min^–1

ε365 [3]: 5480 M^–1 cm^–1
ε405 [3]: 324 M^–1 cm^–1
λmax [3]: 364 nm
Φu(365) quantum yield of photolysis [4]: 0.19
sensitivity (ε365Φu) [4]: 1044
Φu(405) quantum yield of photolysis [4]: 0.19
sensitivity (ε405Φu) [4]: 61
yield of DA or sulpiride released (365 nm) [4]: 16%
yield of DA or sulpiride released (405 nm) [4]: 15%
chemical yield of dopamine ([4]; range over 365 and 405 nm photolysis): 15–16%
photochemical quantum yield ([4]; wavelength not stated in the sentence (1PE)): 0.19
δu 2-photon uncaging action cross-section (2-photon excitation): 0.12 GM
dark stability: no spontaneous hydrolysis in the dark observed within the time given [5]: 100 h
Compound: N#Cc1c(O)ccc2ccc(COc3ccc(CCN)cc3OCc3ccc4ccc(O)c(C#N)c4n3)nc12 [(CyHQ)2-O,O-DA, 2,2′-(((4-(2-Aminoethyl)-1,2-phenylene)bis(oxy))bis(methylene))bis(7-hydroxyquinoline-8-carbonitrile)]

effect on CyHQ-O-DA flash response ([2]; sulpiride 500 nM, CyHQ-O-DA 150 μM): all response was blocked
reversal of the dark current produced by CyHQ-O-DA ([2]; sulpiride 1 μM, CyHQ-O-DA 1 mM in the dark): unable to fully reverse the effect
Compound: CCN1CCCC1CNC(=O)c1cc(S(N)(=O)=O)ccc1OC (stereo not drawn) [sulpiride]
Ki (rat D2 receptors): 6.9 nM
Ki (human D2 receptors): 9.4 nM

The next lines start with the compound.

Compound: COc1cc(C(Oc2ccc(CNC(=O)CCCC/C=C/C(C)C)cc2OC)C(=O)O)c([N+](=O)[O-])cc1OC (stereo not drawn)
decomposition in the dark in 24 h [6]: 1.7%

Compound: (8-Cyano-7-hydroxyquinolin-2-yl)methyl(3,4-dihydroxyphenethyl)carbamate [CyHQ-N-DA]
ε365 [3]: 6700 M^–1 cm^–1
ε405 [3]: 251 M^–1 cm^–1
λmax [3]: 364 nm
Φu(365) quantum yield of photolysis [4]: 0.19
sensitivity (ε365Φu) [4]: 1283
Φu(405) quantum yield of photolysis [4]: 0.20
sensitivity (ε405Φu) [4]: 50
yield of DA or sulpiride released (365 nm) [4]: 60%
yield of DA or sulpiride released (405 nm) [4]: 49%
δu 2-photon uncaging action cross-section (2-photon excitation): did not photolyze through 2PE; also recorded: n.p. ^c
dark stability: no spontaneous hydrolysis in the dark observed within the time given [5]: 24 h

Source: paper PMC7101055 (ACS Chemical Neuroscience, 2020)
